Laboratory results from PubChem BioAssay.
The source made the active and inactive calls.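 The calls were made as follows, unless noted: active = a full or partial loss of lipid-probe fluorescence in the fish gall bladder, intestine or both, judged by eye; inactive = no fluorescence loss, or compound toxic to the fish.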

Tests used:
[1] = inhibitors of TNFa-induced NFkB p65 translocation, primary screen, imaging, HUVEC, MLSMR starter and 10KST1 sets (AID 438;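 active = inhibition above 20% together with a positive visual image hit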;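 also: compound added about 3h40 before a 20 min TNFalpha stimulation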;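 as to inhibition: signal is the nuclear over cytoplasmic p65 intensity ratio per well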); conditions: HUVEC TNFa-induced p65 nuclear translocation; cell count: measured here: nuclei count (cytotoxicity indicator), at 2.08 µM; inhibition: at 2 µM, stronger effect = higher value, 0% TNFa-plus-vehicle, 100% no-TNFa wells
[2] = endothelial E-selectin expression blockers – imaging, HUVEC, immunofluorescence, MLSMR starter and 10KST1 sets, primary screen (AID 487;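 active = visually confirmed hit in the image check and inhibition above 20%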;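 as to inhibition: signal is fraction of cell area covered by stained E-selectin grains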;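 as to nuclei count: 100% = median nuclei count of all wells on the same plate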); conditions: HUVEC TNFalpha-induced E-selectin immunofluorescence imaging, at 2 µM; inhibition: stronger effect = higher value; nuclei count: measured here: cell number, toxicity
[3] = Primary imaging screen for DUSP6 inhibitors that restore phospho-Erk in transfected HeLa cells, chemical complementation (AID 609;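 active = compounds giving at least 50% inhibition in the cell-based MKP-3 phosphatase rescue imaging test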;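 as to inhibition: phospho-Erk level distribution per well compared with pooled transfected vehicle control wells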); conditions: HeLa MKP-3 transfected, phospho-Erk imaging KS statistic, at 10 µM, cells stimulated with TPA for 15 min
[4] = target: Dual specificity protein phosphatase 6 (Homo sapiens) (UniProt Q16828); experiment: as above; conditions: HeLa MKP-3 transfected, phospho-Erk imaging KS statistic; at 10 µM; stronger effect = higher value; cells stimulated with TPA for 15 min
[5] = target: Voltage-gated potassium channel subunit beta-2 (Rattus norvegicus) (UniProt P62483); experiment: inhibitors of rat Kvbeta2 reductase activity – biochemical, NADPH fluorescence, primary screen (AID 622;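 active = fluorescence slope higher than the sample average by over 3 SD, cut at about -0.22 in these data, passing the limit was not always enough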;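 also: slope of raw intensity against log time taken from 70 to 1610 s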); conditions: recombinant KvBeta, 4-cyanobenzaldehyde reduction, at 10 µM, stronger effect = higher value
[6] = target: Voltage-gated potassium channel subunit beta-2 (Rattus norvegicus) (UniProt P62483); experiment: enhancers of rat Kvbeta2 NADPH turnover – biochemical, NADPH fluorescence, primary screen (AID 623;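 active = NADPH fluorescence slope more negative than the mean of all samples by about 3 SD, 99.7% confidence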;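 also: fluorescence intensity change per second fitted from 20 to 320 s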); conditions: Recombinant KvBeta, NADPH fluorescence decrease slope, 10 min; at 10 µM; stronger effect = lower value
[7] = target: Muscarinic acetylcholine receptor M4 (Homo sapiens) (UniProt P08173); experiment: M4-linked GIRK flux change, two-sided – cell-based, HEK293 M4/GIRK, thallium flux, BTC-AM, M4 allosteric agonist project, primary screen (AID 625;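 active = fluorescence slope after compound addition differing from the mean of all tested samples at 99.7% confidence, mostly higher but some lower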;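 also: thallium influx through GIRK channels coupled to M4 in HEK293 cells with BTC-AM dye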); conditions: at 10 µM, actives lie on both sides
In short: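 System: HEK293 cells with M4 receptor and GIRK channels | Incubation: Cells overnight at 37 °C, BTC-AM loading 1 h, reads 2 min total | Technique: Kinetic BTC-AM fluorescence sampled at 1 Hz, 10 s pre-addition baseline | Measure: Post-addition slope, 15–24 s, of baseline-normalized fluorescence | Control set: Carbachol positive, DMSO negative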

[8] = inhibitors of larval lipid processing in zebrafish, primary screen, whole organism, PED6 fluorescence, gall bladder and intestine (AID 686); conditions: Zebrafish larvae PED6 lipid processing, fluorescence scoring; screened at 20 µM (by protocol);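 also: larvae 5 to 7 days old with five fish per well; signal comes from phospholipase A2 cleavage of quenched PED6 carried via bile; overnight exposure to compound and PED6 before scoring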
In short: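 Test system – live zebrafish larvae aged 5-7 days, whole organism · Buffer or medium – E3 fish medium · Reagent – quenched phospholipase substrate PED6, 100 nM final, ingested by larvae · Doses – 20 µM single dose · Incubation – overnight compound and PED6 incubation · Technique – visual fluorescence microscopy scoring of gall bladder, gut · Read-out basis – visual per-well fluorescence inhibition score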

[9] = loss of swimming-algae plug formation – whole organism, Chlamydomonas reinhardtii, WT vs cilia-less mutant, absorbance, 96-well, primary screen (AID 463189;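 active = inhibition at or above 50% relative to wild type and mutant plate controls; inactive = inhibition below 50%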;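 also: 0% = wild type cc124 cells in DMSO and 100% = ciliumless bld1 mutant cells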); conditions: Chlamydomonas reinhardtii gravitaxis, OD600 absorbance, 2 days; at 10 µM; stronger effect = higher value
[10] = measured here: cell density z-score
[11] = measured here: nuclear c-Myc green intensity z-score
[12] = measured here: nuclear pErk red intensity z-score, stronger effect = higher value

Sequence of Voltage-gated potassium channel subunit beta-2 (Rattus norvegicus) (P62483 whole entry, looked up): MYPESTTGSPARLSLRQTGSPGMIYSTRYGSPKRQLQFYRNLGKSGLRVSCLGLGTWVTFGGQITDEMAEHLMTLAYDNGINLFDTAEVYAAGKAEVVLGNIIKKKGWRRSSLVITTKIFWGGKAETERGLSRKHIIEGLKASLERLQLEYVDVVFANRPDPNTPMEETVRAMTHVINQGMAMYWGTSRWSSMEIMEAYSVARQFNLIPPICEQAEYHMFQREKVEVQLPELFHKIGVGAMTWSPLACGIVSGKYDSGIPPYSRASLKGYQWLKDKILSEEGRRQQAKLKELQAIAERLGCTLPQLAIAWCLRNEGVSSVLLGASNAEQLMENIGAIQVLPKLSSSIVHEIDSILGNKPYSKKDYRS
Sequence of Dual specificity protein phosphatase 6 (Homo sapiens) (Q16828 whole entry, looked up): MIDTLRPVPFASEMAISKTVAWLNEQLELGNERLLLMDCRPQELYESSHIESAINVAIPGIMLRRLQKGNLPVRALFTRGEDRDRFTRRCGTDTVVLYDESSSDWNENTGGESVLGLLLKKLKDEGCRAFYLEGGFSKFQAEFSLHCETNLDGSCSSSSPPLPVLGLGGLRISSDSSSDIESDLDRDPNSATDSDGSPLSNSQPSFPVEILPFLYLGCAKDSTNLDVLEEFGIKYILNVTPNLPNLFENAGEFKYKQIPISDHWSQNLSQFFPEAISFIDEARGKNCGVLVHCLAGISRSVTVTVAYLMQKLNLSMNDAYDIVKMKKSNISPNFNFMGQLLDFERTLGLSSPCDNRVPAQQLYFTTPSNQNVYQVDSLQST
Sequence of Muscarinic acetylcholine receptor M4 (Homo sapiens) (P08173 whole entry, looked up): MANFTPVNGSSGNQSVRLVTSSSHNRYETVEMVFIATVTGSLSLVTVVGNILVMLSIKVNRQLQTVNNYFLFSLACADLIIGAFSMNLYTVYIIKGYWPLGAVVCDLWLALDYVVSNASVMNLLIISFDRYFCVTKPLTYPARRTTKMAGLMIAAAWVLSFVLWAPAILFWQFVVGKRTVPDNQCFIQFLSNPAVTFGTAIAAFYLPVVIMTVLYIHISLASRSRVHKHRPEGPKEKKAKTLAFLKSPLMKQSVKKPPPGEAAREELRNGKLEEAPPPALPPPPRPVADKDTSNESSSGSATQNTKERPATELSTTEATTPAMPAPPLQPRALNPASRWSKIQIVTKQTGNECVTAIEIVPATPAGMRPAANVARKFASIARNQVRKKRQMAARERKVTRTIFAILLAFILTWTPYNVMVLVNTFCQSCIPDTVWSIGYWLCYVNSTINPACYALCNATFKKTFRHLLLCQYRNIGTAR

Row | Structure (SMILES) | cell count [1] | inhibition [1] | inhibition [2] | nuclei count [2] [%] | z-score [3, 10] | z-score [3, 11] | z-score [3, 12] | inhibition [4] | fluorescence slope [5] | NADPH fluorescence slope [6] | fluorescence slope [7] | outcome [8] | inhibition [9]
1 | Cc1nc2c(c(N3CCOCC3)n1)OCC(=O)N2 | 562 | -5.6% (inactive) | -63.7% (inactive) | 132 | -1.14 | 0.329 | 1.34 | -4.59% (inactive) | -0.454 (inactive) | -9.1e-05 (inactive) | 0.00529 (inactive) | inactive | 31.8% (inactive)
2 | OCCOCCNc1ncnc2c1cnn2-c1ccc(Cl)cc1 | 578 | -11.9% (inactive) | -74.5% (inactive) | 181 | 0.588 | -0.286 | 0.737 | -4.59% (inactive) | -0.308 (inactive) | -2.8e-05 (inactive) | 0.00585 (inactive) | inactive | 26.1% (inactive)
3 | CCc1nc(N2CCCC2)c(C#N)c2c1CCCC2 | 422 | 2.1% (inactive) | -71.3% (inactive) | 118 | -1.3 | 0.104 | 0.215 | -6.59% (inactive) | -0.506 (inactive) | 3e-05 (inactive) | 0.00476 (inactive) | inactive | -11.4% (inactive)
4 | C/C(NC(=O)c1cccs1)=C1\C(=O)C[C@@H]2[C@H]1C2(C)C | 562 | -1.6% (inactive) | -127% (inactive) | 150 | 0.211 | -0.0395 | -0.0984 | 11.9% (inactive) | -0.392 (inactive) | -6e-05 (inactive) | 0.00498 (inactive) | inactive | -3.09% (inactive)
5 | N#C/C(C(=O)N1CCCCC1)=C1\Nc2ccccc2S1 | 649 | 6.4% (inactive) | -0.9% (inactive) | 117 | -0.0253 | -0.323 | -0.359 | 1.63% (inactive) | -0.457 (inactive) | -6.2e-05 (inactive) | 0.00412 (inactive) | inactive | 15.7% (inactive)
6 | COc1ccc(/C(O)=C2\C(=O)C(=O)N(CCN(C)C)C2c2cccc(OC)c2OC)cc1Cl (stereo unspecified) | 629 | -9.8% (inactive) | -43.6% (inactive) | 170 | -0.541 | -0.411 | -0.226 | 11.4% (inactive) | -0.443 (inactive) | -3.1e-05 (inactive) | 0.00451 (inactive) | inactive | 10.3% (inactive)
7 | CCCCCCOc1ccc(N2C(=O)CC(N3CCN(C(=O)c4ccco4)CC3)C2=O)cc1 (stereo unspecified) | 632 | 8.2% (inactive) | -105% (inactive) | 150 | 0.106 | -0.155 | -0.8 | 10.1% (inactive) | -0.487 (inactive) | -3.5e-05 (inactive) | 0.00531 (inactive) | inactive | 5.01% (inactive)
8 | CCOC(=O)CC(=O)CSc1nnc2sc3ccccc3n12 | 493 | -14.5% (inactive) | 27.3% (inactive) | 174 | 0.311 | 0.752 | -0.0836 | 3.97% (inactive) | -0.427 (inactive) | -3e-05 (inactive) | 0.0062 (inactive) | inactive | 6.97% (inactive)
9 | CCOC(=O)/C(C#N)=C1/SC(CCO)C(=O)N1c1ccccc1 (stereo unspecified) | 541 | -19.2% (inactive) | -6.8% (inactive) | 122 | -0.811 | 0.0733 | 0.776 | -2.59% (inactive) | -0.373 (inactive) | -2e-05 (inactive) | 0.00516 (inactive) | inactive | -8.39% (inactive)
10 | C[N+]1(CCNC(=O)/C=N/O)CCCCC1 | 468 | -0.1% (inactive) | -76.5% (inactive) | 147 | -1.04 | 0.313 | 0.488 | -0.624% (inactive) | -0.42 (inactive) | -2.5e-05 (inactive) | 0.00534 (inactive) | inactive | 13.4% (inactive)
11 | Cc1ccc(S(=O)(=O)c2cc3c(=O)n4cccc(C)c4nc3n(CC3CCCO3)c2=N)cc1 (stereo unspecified) | 573 | -12.2% (inactive) | 34.6% (inactive) | 107 | 0.122 | 0.519 | -1.24 | -8.27% (inactive) | -0.456 (inactive) | -3.3e-05 (inactive) | 0.00435 (inactive) | inactive | -6.46% (inactive)
12 | Cn1c[n+](C)cc1/C=N/O | 710 | -2% (inactive) | -108% (inactive) | 159 | -0.468 | 0.134 | -0.77 | 0.671% (inactive) | -0.459 (inactive) | -6.2e-05 (inactive) | 0.00537 (inactive) | inactive | -4.46% (inactive)
13 | COCCNc1oc(-c2ccc(F)cc2)nc1C#N | 631 | -8.1% (inactive) | -48.8% (inactive) | 162 | 1.98 | -0.407 | 1.1 | 24% (inactive) | -0.446 (inactive) | -6.5e-05 (inactive) | 0.00617 (inactive) | inactive | -8.51% (inactive)
14 | Brc1ccc(-c2cnnc(N3CCCC3)n2)cc1 | 399 | -2.1% (inactive) | -57.7% (inactive) | 130 | -1.38 | 0.891 | -0.195 | -0.608% (inactive) | -0.415 (inactive) | -1.2e-05 (inactive) | 0.005 (inactive) | inactive | 42.9% (inactive)
15 | CCCc1cc(=O)oc2c(C)c(O)c(CN3CCCCC3)cc12 | 657 | -2.4% (inactive) | -23.3% (inactive) | 157 | -0.426 | -0.355 | 0.314 | 1.04% (inactive) | -0.00538 (inactive) | -1.8e-06 (inactive) | 0.00467 (inactive) | inactive | 0.97% (inactive)
16 | Cc1cccc(-c2nnc3n2N=C(c2ccccc2)CS3)c1 | 713 | 6.8% (inactive) | -55.5% (inactive) | 169 | 0.462 | -0.93 | 1.32 | 16.8% (inactive) | -0.415 (inactive) | -6.7e-05 (inactive) | 0.00492 (inactive) | inactive | 44.7% (inactive)
17 | CC(C)NCc1c(O)c(Br)cc2oc3c(c12)CCCC3 | 533 | 9.9% (inactive) | -3.5% (inactive) | 99.8 | 0.0675 | -0.158 | -0.115 | -7.67% (inactive) | -0.517 (inactive) | -1.1e-05 (inactive) | 0.00361 (inactive) | inactive | 53.2% (active)
18 | N#Cc1cc(Oc2cccc3cccnc23)c(-n2nnc3ccccc32)cc1C#N | 527 | -0.1% (inactive) | -156% (inactive) | 145 | 2.59 | -0.877 | -1.07 | 6.04% (inactive) | -0.438 (inactive) | -2.5e-05 (inactive) | 0.0061 (inactive) | inactive | 25.9% (inactive)
19 | CCOC(=O)c1c(C)n(C)c2ccc(O)c(CN3CCCCC3)c12 | 616 | 9.7% (inactive) | -7.7% (inactive) | 92.8 | -0.792 | 0.194 | -0.0734 | -15.1% (inactive) | -0.442 (inactive) | -3.9e-05 (inactive) | 0.00334 (inactive) | inactive | 22.8% (inactive)
20 | O=C(O)CCCC(=O)N1CCN(C(c2ccccc2)c2ccccc2)CC1 | 593 | 2% (inactive) | 16.4% (inactive) | 93.4 | 0.508 | 0.369 | -2.19 | -9.53% (inactive) | -0.501 (inactive) | -2.2e-05 (inactive) | 0.00548 (inactive) | inactive | -16% (inactive)
21 | CCOc1ccc(C2CC(c3ccccc3)Nc3nc(N)nn32)cc1 (stereo unspecified) | 364 | -2.2% (inactive) | -80.6% (inactive) | 144 | 1.38 | -1.02 | 0.957 | 11.9% (inactive) | -0.467 (inactive) | -0.000102 (inactive) | 0.00481 (inactive) | inactive | -15.5% (inactive)
22 | CSc1nc2sc3c(c2c2nnnn12)CCCC3 | 506 | -14.9% (inactive) | -77.3% (inactive) | 118 | 0.676 | -0.0981 | -1.25 | -5.81% (inactive) | -0.455 (inactive) | -7.9e-06 (inactive) | 0.00421 (inactive) | inactive | 31% (inactive)
23 | C(=N\n1cnnc1)/c1cccc(Oc2ccccc2)c1 | 569 | -5.8% (inactive) | -140% (inactive) | 111 | -0.768 | 1.37 | 1.58 | -6.06% (inactive) | -0.515 (inactive) | -5.4e-05 (inactive) | 0.00705 (inactive) | inactive | 78.1% (active)
24 | COC(=O)[C@H]1CCCN1C(=O)Nc1cccc(Oc2c(F)c(F)c(F)c(F)c2F)c1 | 709 | -2.1% (inactive) | 2.5% (inactive) | 205 | 0.848 | 0.709 | 0.784 | 13.4% (inactive) | -0.396 (inactive) | -4.7e-05 (inactive) | 0.00536 (inactive) | inactive | 36.9% (inactive)
25 | CC1(C(=O)CSc2n[nH]c(-c3ccccc3Cl)n2)CCC(=O)O1 (stereo unspecified) | 640 | -3.4% (inactive) | -44.5% (inactive) | 144 | 1.47 | -0.819 | -0.432 | -2.47% (inactive) | -0.482 (inactive) | -7.8e-05 (inactive) | 0.0054 (inactive) | inactive | 3.93% (inactive)
26 | CCCSc1nnc(NC(=O)Nc2ccc(F)cc2)s1 | 660 | -13.9% (inactive) | -24% (inactive) | 182 | 0.28 | -1.17 | -0.511 | 20.2% (inactive) | -0.488 (inactive) | -6.8e-05 (inactive) | 0.00807 (inactive) | inactive | 6.75% (inactive)
27 | Cc1cc(=O)[nH]c(COc2ccccc2)n1 | 687 | -9.9% (inactive) | -104% (inactive) | 162 | 0.188 | 0.603 | 0.438 | 3.49% (inactive) | -0.432 (inactive) | -2e-05 (inactive) | 0.00544 (inactive) | inactive | -9.35% (inactive)
